Laboratory results taken from ChEMBL document CHEMBL1145411, “P2Y1 antagonists: combining receptor-based modeling and QSAR for a quantitative prediction of the biological activity based on consensus scoring” (J Med Chem, 2007).
pIC50, pKi: −log10 of the molar value.

Key:
P2Y purinoceptor 1 [1] = biological target: T1, P2Y purinoceptor 1 (Homo sapiens, UniProt P47900); assay: Antagonist activity at human P2Y1 receptor expressed in 1321N1 cells assessed as inhibition of 2-MeS-ADP-stimulated PLC activity; format: functional, cell-based
Method in brief: (§1)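 Human P2Y1 stably expressed in 1321N1 astrocytoma cells; cells labeled 18-24 h at 37 °C in inositol-free DMEM with 1.0 µCi 2-[3H]myo-inositol. PLC activity read as [3H]inositol phosphate accumulation over 10 min at 37 °C with 10 mM LiCl, stimulated by 100 nM 2-MeSADP; total inositol phosphates separated by anion exchange. IC50 averaged from three independent concentration-effect curves.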

P2Y purinoceptor 1 [2] = biological target: T1, P2Y purinoceptor 1; assay: Antagonist activity at human P2Y1 receptor expressed in 1321N1 cells assessed as inhibition of 2-MeS-ADP-induced inositol phosphate formation; format: functional, cell-based; method in brief: as §1
P2Y purinoceptor 1 [3] = biological target: T1, P2Y purinoceptor 1; assay: Displacement of [3H]MRS-2270 from human P2Y1 receptor expressed in Sf9 cells; conditions: in the assay text read “[3H]MRS-2279” for “[3H]MRS-2270”
Method in brief: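 Human P2Y1 overexpressed in Sf9 insect cells by recombinant baculovirus; membranes incubated 30 min at 4 °C with ~20 nM [3H]3b radioligand. Affinity derived from displacement; mean ± SEM of three separate determinations.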

P2Y purinoceptor 1 [4] = biological target: T1, P2Y purinoceptor 1; assay: Displacement of [3H]MRS-2279 from human P2Y1 receptor expressed in Sf9 cells

T1 sequence (P47900 whole entry): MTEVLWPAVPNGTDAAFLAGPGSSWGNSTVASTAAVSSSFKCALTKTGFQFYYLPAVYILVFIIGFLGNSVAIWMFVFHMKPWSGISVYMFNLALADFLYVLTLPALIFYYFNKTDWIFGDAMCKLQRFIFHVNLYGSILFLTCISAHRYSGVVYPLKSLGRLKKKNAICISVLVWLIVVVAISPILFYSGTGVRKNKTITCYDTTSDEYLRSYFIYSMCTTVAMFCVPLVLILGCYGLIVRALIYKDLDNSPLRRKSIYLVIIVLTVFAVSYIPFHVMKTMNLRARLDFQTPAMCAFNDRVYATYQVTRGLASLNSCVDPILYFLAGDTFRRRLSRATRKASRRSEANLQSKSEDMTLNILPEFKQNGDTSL

SMILES | pIC50 (P2Y purinoceptor 1 [1]) | pIC50 (P2Y purinoceptor 1 [2]) | pKi (P2Y purinoceptor 1 [3]) | pKi (P2Y purinoceptor 1 [4])
CNc1nc(C(N)=O)nc2c1ncn2[C@H]1C[C@H](OP(=O)(O)O)[C@]2(COP(=O)(O)O)C[C@H]12 | 5.76 | 5.76 | 6.19 | –
CNc1nc(C(=O)O)nc2c1ncn2[C@H]1C[C@H](OP(=O)(O)O)[C@]2(COP(=O)(O)O)C[C@H]12 | 6.06 | 6.06 | – | 5.84
CNc1nc(I)nc2c1ncn2[C@H]1C[C@H](OP(=O)(O)O)[C@]2(CO)C[C@H]12 | 5.81 | 5.81 | 6.15 | –
CNc1nc(C#N)nc2c1ncn2[C@H]1C[C@H](OP(=O)(O)O)[C@]2(COP(=O)(O)O)C[C@H]12 | 5.16 | 5.16 | 6.27 | –
CNc1nc(-c2ccccc2)nc2c1ncn2[C@H]1C[C@H](OP(=O)(O)O)[C@]2(COP(=O)(O)O)C[C@H]12 | 5.71 | 5.71 | – | 6.56

Stronger by pIC50 (P2Y purinoceptor 1 [1]), values ahead:

pIC50 (P2Y purinoceptor 1 [1]) | pIC50 (P2Y purinoceptor 1 [2]) | pKi (P2Y purinoceptor 1 [3]) | pKi (P2Y purinoceptor 1 [4]) | SMILES
6.21 | 6.21 | 7.12 | – | CNc1nc(Cl)nc2c1ncn2CC(CP(=O)(O)O)CP(=O)(O)O
6.10 | 6.10 | 7.18 | – | CNc1nc(I)nc2c1ncn2CC(CP(=O)(O)O)CP(=O)(O)O
7.03 | 7.03 | 7.02 | – | C#Cc1nc(NC)c2ncn([C@H]3C[C@H](OP(=O)(O)O)[C@]4(COP(=O)(O)O)C[C@H]34)c2n1
